Laboratory results as given in paper PMC6127800 (Molecular Pharmaceutics, 2018).
Read-outs that look alike come from different tables or passages of the source.

Tests used:
[1] = system: MDAMB231 and SUM149 tumors; type: in vivo, mice; conditions: 60 min; 50 μg WL12 s.c. 60 min before tracer, n = 2
[2] = type: in vivo, mice; conditions: female, NSG, mouse, iv, 25 uCi, total radioactivity
[3] = Ex vivo biodistribution of [68Ga]WL12 in hPD-L1 and CHO tumor model; design: species or system mice; conditions: female, NSG, mouse, iv, 25 uCi, total radioactivity
Procedure, shortened: (§1)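 Female NSG mice, 6–8 weeks old, carried s.c. CHO cells stably expressing human PD-L1 and parental CHO cells (10 × 10^6, opposite upper flanks), used at 200−500 mm3. Radiotracer was given i.v. at 25 μCi, with tissues taken at 15, 60 and 120 min (n = 3). Blocking (n = 2) used 50 μg unlabeled peptide s.c. 60 min pre-tracer. %ID/g was decay-corrected against triplicate 68Ga standards; tumor-to-blood and tumor-to-muscle ratios were derived.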

hPD-L1 and CHO tumors = test: as above; design: species or system mice; conditions: 120 min
Procedure, shortened: as §1

## CCCC[C@H]1C(=O)N(C)[C@@H](CCCC)C(=O)N[C@@H](CCCNC(=O)CCC(C(=O)O)N2CCN(CC(=O)O)CCN(CC(=O)O)CCN(CC(=O)O)CC2)C(=O)N[C@H](C(=O)NCC(N)=O)CSCC(=O)N[C@@H](Cc2ccc(O)cc2)C(=O)N(C)[C@@H](C)C(=O)N[C@@H](CC(N)=O)C(=O)N2CCC[C@H]2C(=O)N[C@@H](Cc2c[nH]cn2)C(=O)N[C@@H](CC(C)C)C(=O)N2C[C@H](O)C[C@H]2C(=O)N[C@@H](Cc2c[nH]c3ccccc23)C(=O)N[C@@H](CO)C(=O)N[C@@H](Cc2cn(C)c3ccccc23)C(=O)N1C (stereo partly shown) [[^68Ga]WL12, metal not drawn]
[1]
  reduction in MDAMB231 tumor uptake with blocking dose of WL12: > 50%
[2]; MDAMB231 tumor
  tissue uptake at 1 h: 4.97 ± 0.8 %ID/g
[2]; SUM149 tumor
  tissue uptake at 1 h: 1.9 ± 0.1 %ID/g
[2]; kidney
  tissue uptake at 1 h: 65.6 ± 3.6 %ID/g
[2]; liver
  tissue uptake at 1 h: 11.4 ± 0.7 %ID/g
[3]; CHO tumor
  tissue uptake at 1 h: 1.33 ± 0.21 %ID/g
[3]; blood
  tissue uptake at 1 h: 3.3 ± 0.4 %ID/g
  tissue uptake at 2 h: 0.6 ± 0.01 %ID/g
[3]; hPD-L1 tumor / blood
  tissue to tissue ratio at 2 h: 16 ± 3.4
[3]; hPD-L1 tumor / muscle
  tissue to tissue ratio at 1 h: 59.8 ± 16.5
  tissue to tissue ratio at 2 h: 100 ± 61.2
[3]; hPD-L1 tumor
  tissue uptake at 0.25 h: 19.4 ± 3.3 %ID/g
  tissue uptake at 1 h: 11.6 ± 3.18 %ID/g
  tissue uptake at 2 h: 9.89 ± 1.72 %ID/g
[3]; kidney
  tissue uptake at 1 h: 64.7 ± 12.1 %ID/g
  tissue uptake at 2 h: 27.7 ± 4.09 %ID/g
[3]; liver
  tissue uptake at 1 h: 15.1 ± 7.6 %ID/g
  tissue uptake at 2 h: 2.7 ± 0.2 %ID/g
hPD-L1 and CHO tumors
  hPD-L1/CHO tumor ratio: 19.7 ± 2.7
